Test results from ChEMBL document CHEMBL1795294, “Modulation of the activity of histone acetyltransferases by long chain alkylidenemalonates (LoCAMs)” (Bioorg Med Chem, 2011).
pIC50: −log10 of the molar value. One block for each compound: values may come before it. Calls of active or inactive are those of the source. No cut-off for these calls is given here.

How the values were obtained:
[1] = target: CREB-binding protein (Homo sapiens) (UniProt Q92793); assay: Inhibition of human recombinant KAT3A expressed in Escherichia coli BL21 using histone H4 peptide as substrate at 50 uM after 2 hrs relative to control
Sequence of CREB-binding protein (Homo sapiens) (Q92793 2-2442 limits assumed): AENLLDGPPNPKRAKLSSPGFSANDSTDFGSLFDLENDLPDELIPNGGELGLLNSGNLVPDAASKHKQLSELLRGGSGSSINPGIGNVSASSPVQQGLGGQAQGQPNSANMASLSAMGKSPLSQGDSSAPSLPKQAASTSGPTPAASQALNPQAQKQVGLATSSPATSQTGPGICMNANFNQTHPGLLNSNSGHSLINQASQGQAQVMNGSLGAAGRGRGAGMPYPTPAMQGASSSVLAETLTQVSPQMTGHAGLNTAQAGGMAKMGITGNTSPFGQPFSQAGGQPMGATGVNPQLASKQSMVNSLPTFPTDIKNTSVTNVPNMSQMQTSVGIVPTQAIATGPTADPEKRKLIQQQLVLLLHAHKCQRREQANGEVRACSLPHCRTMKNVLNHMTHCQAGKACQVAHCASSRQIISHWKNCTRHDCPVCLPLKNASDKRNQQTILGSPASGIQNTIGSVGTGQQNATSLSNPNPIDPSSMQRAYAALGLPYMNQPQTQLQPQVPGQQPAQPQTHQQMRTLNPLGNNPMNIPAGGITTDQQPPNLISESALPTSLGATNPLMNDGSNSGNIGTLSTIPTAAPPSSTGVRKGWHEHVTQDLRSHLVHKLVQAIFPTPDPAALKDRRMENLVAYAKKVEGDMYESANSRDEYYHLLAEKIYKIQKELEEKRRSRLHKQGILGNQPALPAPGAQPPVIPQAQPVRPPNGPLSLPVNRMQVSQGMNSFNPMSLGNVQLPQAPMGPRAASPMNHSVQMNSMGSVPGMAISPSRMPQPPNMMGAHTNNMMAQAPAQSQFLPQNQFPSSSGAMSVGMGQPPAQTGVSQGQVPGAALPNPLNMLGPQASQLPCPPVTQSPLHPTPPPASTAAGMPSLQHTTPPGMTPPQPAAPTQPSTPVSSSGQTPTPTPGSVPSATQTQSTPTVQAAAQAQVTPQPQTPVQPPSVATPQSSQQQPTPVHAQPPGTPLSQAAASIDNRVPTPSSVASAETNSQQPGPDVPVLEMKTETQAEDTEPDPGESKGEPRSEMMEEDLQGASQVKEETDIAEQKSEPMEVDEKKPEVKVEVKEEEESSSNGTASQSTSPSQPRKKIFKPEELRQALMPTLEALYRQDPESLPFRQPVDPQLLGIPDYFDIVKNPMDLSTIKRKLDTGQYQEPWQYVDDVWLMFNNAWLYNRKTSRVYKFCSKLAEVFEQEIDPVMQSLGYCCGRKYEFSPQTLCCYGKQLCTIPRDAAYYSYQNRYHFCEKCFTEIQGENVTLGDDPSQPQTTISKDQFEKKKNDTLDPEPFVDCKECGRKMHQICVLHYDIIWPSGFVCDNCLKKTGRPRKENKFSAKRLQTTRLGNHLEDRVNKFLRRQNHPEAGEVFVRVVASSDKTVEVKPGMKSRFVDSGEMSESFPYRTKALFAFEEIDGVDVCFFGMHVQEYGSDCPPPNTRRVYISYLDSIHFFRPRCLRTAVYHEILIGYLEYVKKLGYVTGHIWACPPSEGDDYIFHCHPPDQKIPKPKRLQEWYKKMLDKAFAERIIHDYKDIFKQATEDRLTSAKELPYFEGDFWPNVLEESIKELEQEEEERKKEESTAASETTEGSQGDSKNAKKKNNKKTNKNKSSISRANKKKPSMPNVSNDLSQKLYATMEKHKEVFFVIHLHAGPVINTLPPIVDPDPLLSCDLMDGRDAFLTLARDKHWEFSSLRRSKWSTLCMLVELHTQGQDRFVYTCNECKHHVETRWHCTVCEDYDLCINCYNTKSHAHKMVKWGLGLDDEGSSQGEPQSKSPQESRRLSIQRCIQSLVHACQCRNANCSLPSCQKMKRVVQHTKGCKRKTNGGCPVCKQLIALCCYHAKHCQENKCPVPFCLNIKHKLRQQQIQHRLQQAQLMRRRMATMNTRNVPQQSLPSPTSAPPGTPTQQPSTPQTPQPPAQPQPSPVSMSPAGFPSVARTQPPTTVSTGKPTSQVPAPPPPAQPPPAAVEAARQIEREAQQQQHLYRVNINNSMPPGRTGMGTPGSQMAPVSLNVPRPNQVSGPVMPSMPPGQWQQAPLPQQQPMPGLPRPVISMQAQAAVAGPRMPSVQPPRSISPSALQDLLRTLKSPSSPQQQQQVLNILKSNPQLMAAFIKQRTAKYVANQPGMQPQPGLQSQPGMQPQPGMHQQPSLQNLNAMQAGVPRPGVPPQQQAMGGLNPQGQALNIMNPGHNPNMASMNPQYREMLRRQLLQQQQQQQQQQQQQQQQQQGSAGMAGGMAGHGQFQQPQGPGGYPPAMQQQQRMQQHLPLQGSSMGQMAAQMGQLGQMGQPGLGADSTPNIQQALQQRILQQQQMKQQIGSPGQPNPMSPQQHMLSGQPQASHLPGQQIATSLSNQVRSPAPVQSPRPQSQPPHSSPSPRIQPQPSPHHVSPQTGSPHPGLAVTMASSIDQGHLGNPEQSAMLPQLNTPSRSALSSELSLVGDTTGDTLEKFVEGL
Procedure, shortened: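 Recombinant CBP fragment (aa 1098–1877) from E. coli BL21, affinity purified. Spotted on P81 paper in triplicate, washed with TCA/acetone, scintillation DPM compared with negative control, expressed as %.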

[2] = target: Histone acetyltransferase KAT2B (Homo sapiens) (UniProt Q92831); assay: Inhibition of human recombinant KAT2B using histone H4 peptide as substrate at 50 uM after 2 hrs
Sequence of Histone acetyltransferase KAT2B (Homo sapiens) (Q92831 whole entry, looked up, the tested form may be a part): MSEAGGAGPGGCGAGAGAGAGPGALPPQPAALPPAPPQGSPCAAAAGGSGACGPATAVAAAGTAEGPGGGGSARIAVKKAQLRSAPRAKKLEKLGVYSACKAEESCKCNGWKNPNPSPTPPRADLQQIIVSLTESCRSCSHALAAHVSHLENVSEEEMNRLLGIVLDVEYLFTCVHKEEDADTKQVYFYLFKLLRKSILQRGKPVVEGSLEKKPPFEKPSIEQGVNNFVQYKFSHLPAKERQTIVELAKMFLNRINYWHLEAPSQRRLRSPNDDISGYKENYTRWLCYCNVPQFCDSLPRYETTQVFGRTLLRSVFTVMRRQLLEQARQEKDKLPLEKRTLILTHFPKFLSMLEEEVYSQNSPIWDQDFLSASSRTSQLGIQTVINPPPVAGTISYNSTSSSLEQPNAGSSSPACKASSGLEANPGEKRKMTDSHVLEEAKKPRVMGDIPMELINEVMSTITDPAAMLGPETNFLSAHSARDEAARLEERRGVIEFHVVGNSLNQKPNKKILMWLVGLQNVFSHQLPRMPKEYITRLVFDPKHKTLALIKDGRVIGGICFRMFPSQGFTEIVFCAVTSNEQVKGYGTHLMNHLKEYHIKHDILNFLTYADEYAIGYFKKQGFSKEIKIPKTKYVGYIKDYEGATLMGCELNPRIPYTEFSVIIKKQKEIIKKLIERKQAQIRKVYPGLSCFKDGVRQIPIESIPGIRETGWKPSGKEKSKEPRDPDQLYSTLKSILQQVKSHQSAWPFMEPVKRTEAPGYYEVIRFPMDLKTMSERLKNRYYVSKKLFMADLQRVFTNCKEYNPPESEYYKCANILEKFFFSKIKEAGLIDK
Procedure, shortened: (§1)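 Human PCAF (200 ng) in KAT buffer with 10 µg histone H4 peptide (aa 2–24), 20 µM acetyl-CoA with 0.5 µCi/mL [3H]-acetyl-CoA, and compound at 50 µM final, 2 h at 37 °C. Spotted on P81 paper in triplicate, washed with TCA then acetone, scintillation counted. Activity given as % of untreated control (100%).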

[3] = tested on: MCF7; assay: Inhibition of histone acetyltransferase in human MCF7 cells assessed as increase of alpha-tubulin acetylation level at 15 uM after 15 mins by Western blotting; type: cell-based
Procedure, shortened: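 MCF-7 cells grown in D-MEM at 200,000 cells/mL, 37 °C, 5% CO2, treated at 15 and 30 µM. Lysis in 50 mM Tris–HCl pH 7.4, 150 mM NaCl, 1% NP40, NaF, PMSF and protease inhibitors, 15 min at 4 °C. Bradford quantitation. Western blot with anti-acetyl-α-tubulin (1:1000), ERK1 as loading control.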

[4] = tested on: U-937; assay: Cell cycle arrest in human U937 cells assessed as accumulation at S phase at 25 uM after 30 hrs using propidium iodide staining by flow cytometry; type: functional, cell-based
Procedure, shortened: (§2)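 U937 cells kept at 200,000 cells/mL, 37 °C, 5% CO2, treated 30 h at 50 or 25 µM. Phase distribution by flow cytometry. Three independent experiments, mean ± SD.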

[5] = tested on: U-937; assay: Induction of apoptosis in human U937 cells at 25 uM after 30 hrs using annexin V/propidium iodide double-staining by FACS analysis; type: functional, cell-based
Procedure, shortened: (§3)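 U937 cells at 200,000 cells/mL, 37 °C, 5% CO2, exposed 30 h at 50 or 25 µM. Dose–response runs used 5–200 µM, with IC50 taken as the concentration giving 50% apoptosis. Annexin V/propidium iodide double staining, apoptotic subpopulations counted by FACS. Three independent experiments, mean ± SD.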

[6] = tested on: U-937; assay: Induction of granulocytic differentiation in human U937 after […] using propidium iodide staining by FACS analysis; type: functional, cell-based
[7] = target: Histone acetyltransferase KAT2B (Homo sapiens) (UniProt Q92831); assay: Increase of human recombinant KAT2B acetylation activity using histone H4 peptide as substrate at 50 uM after 2 hrs; procedure, shortened: as §1
[8] = tested on: MCF7; assay: Inhibition of histone acetyltransferase in human MCF7 cells assessed as increase of alpha-tubulin acetylation level after 15 mins by Western blotting; type: cell-based
[9] = tested on: U-937; assay: Inhibition of histone acetyltransferase in human U937 cells assessed as increase of histone H3 acetylation level at 50 uM after 15 mins by Western blotting; type: cell-based
Procedure, shortened: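 U937 cells treated at 50 µM. Histones prepared by Triton extraction buffer lysis, then overnight 0.2 M HCl extraction at 4 °C, Bradford quantitation. Immunoblot with pan-acetyl-H3 antibody (1:1000), Ponceau Red staining as loading check.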

[10] = target: Histone deacetylase (Homo sapiens) (UniProt Q13547+O15379+Q9UBN7+Q92769+Q9UQL6+Q8WUI4+Q9BY41+Q96DB2+P56524+Q9UKV0+Q969S8); assay: Inhibition of HDAC in human U937 cells at 50 uM after 15 mins by Western blotting; type: cell-based; conditions: U-937
[11] = tested on: U-937; assay: Cell cycle arrest in human U937 cells assessed as accumulation at S phase at 50 uM after 30 hrs using propidium iodide staining by flow cytometry; type: functional, cell-based; procedure, shortened: as §2
[12] = tested on: U-937; assay: Induction of apoptosis in human U937 cells at 50 uM after 30 hrs using annexin V/propidium iodide double-staining by FACS analysis; type: functional; procedure, shortened: as §3
[13] = tested on: U-937; assay: Induction of apoptosis in human U937 cells after 30 hrs using annexin V/propidium iodide double-staining by FACS analysis; type: functional, cell-based; conditions: U-937, 30 h; procedure, shortened: as §3
[14] = tested on: U-937; assay: Inhibition of histone acetyltransferase in human U937 cells assessed as increase of acetylation of histone H3 at K9 at 50 uM after 24 hrs by Western blotting; type: cell-based
Procedure, shortened: (§4)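 U937 cells treated 24 h at 50 µM. Acid-extracted histones (Triton buffer lysis, then 0.2 M HCl overnight at 4 °C) immunoblotted with site-specific antibodies (H3K9/K14/K18/K56ac, H4K5/K8/K16ac, pan-acetyl H4; 1:1000). Loading checked by Ponceau Red staining, or by histone H1 for pan-acetyl H4.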

[15] = tested on: U-937; assay: Inhibition of histone acetyltransferase in human U937 cells assessed as increase of acetylation of histone H3 at K18 at 50 uM after 24 hrs by Western blotting; type: cell-based; procedure, shortened: as §4
[16] = tested on: U-937; assay: Inhibition of histone acetyltransferase in human U937 cells assessed as increase of pan-acetylated histone H4 level at 50 uM after 24 hrs by Western blotting; type: cell-based; procedure, shortened: as §4
[17] = tested on: U-937; assay: Inhibition of histone acetyltransferase in human U937 cells assessed as increase of acetylation of histone H3 at K14 at 50 uM after 24 hrs by Western blotting; type: cell-based; procedure, shortened: as §4
[18] = tested on: U-937; assay: Inhibition of histone acetyltransferase in human U937 cells assessed as increase of acetylation of histone H3 at K56 at 50 uM after 24 hrs by Western blotting; type: cell-based; procedure, shortened: as §4
[19] = tested on: U-937; assay: Inhibition of histone acetyltransferase in human U937 cells assessed as increase of acetylation of histone H4 at K5 at 50 uM after 24 hrs by Western blotting; type: cell-based; procedure, shortened: as §4
[20] = tested on: U-937; assay: Inhibition of histone acetyltransferase in human U937 cells assessed as increase of acetylation of histone H4 at K8 at 50 uM after 24 hrs by Western blotting; type: cell-based; procedure, shortened: as §4
[21] = tested on: U-937; assay: Inhibition of histone acetyltransferase in human U937 cells assessed as increase of acetylation of histone H4 at K16 at 50 uM after 24 hrs by Western blotting; type: cell-based; procedure, shortened: as §4
[22] = tested on: U-937; assay: Inhibition of histone acetyltransferase in human U937 cells assessed as inhibition of acetylation of histone H4 at K8 at 50 uM after 24 hrs by Western blotting; type: cell-based; procedure, shortened: as §4
[23] = target: Albumin (Bos taurus, UniProt P02769); assay: Binding affinity to bovine serum albumin by surface plasmon resonance assay; conditions: cattle
Sequence of Albumin (P02769 whole entry): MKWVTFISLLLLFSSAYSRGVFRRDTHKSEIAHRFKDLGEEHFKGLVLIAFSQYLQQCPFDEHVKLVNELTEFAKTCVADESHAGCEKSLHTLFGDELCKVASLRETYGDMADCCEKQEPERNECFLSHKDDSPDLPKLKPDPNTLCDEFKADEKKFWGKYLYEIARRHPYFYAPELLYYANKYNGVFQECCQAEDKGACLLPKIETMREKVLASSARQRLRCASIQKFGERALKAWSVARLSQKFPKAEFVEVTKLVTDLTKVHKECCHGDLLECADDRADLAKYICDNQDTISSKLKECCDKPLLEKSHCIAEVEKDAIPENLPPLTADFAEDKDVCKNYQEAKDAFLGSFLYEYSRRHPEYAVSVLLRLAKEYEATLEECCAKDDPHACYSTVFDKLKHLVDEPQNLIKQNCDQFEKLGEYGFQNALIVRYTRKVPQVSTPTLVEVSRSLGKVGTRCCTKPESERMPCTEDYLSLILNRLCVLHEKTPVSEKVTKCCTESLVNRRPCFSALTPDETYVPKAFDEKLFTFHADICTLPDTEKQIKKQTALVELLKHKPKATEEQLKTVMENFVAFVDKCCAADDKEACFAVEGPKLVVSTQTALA

[24] = target: Histone acetyltransferase p300 (Homo sapiens) (UniProt Q09472); assay: Binding affinity to immobilized His6-tagged human full-length KAT3B expressed in Sf9 cells by surface plasmon resonance assay
[25] = target: Histone acetyltransferase p300 (Homo sapiens) (UniProt Q09472); assay: Binding affinity to His6-tagged immobilized human KAT3B catalytic domain expressed in Sf9 cells by surface plasmon resonance assay
[26] = tested on: MCF7; assay: Inhibition of histone acetyltransferase in human MCF7 cells assessed as increase of alpha-tubulin acetylation level at 15 and 30 uM after 15 mins by Western blotting

- inhibition [1]: Active
- inhibition [2]: Active
SMILES: CCCCCCCCCCCCCCCC(O)=C(C(=O)OCC)C(=O)OCC
- inhibition [3]: Active
- Activity [4]: inactive
- Activity [5]: inactive
- Activity [6]: inactive

- inhibition [1]: Active
- Activity [7]: Active
SMILES: CCCCCCCCCCCCCNC=C(C(=O)OCC)C(=O)OCC
- inhibition [8]: Dose-dependent effect
- Activity [4]: inactive
- Activity [5]: inactive
- Activity [6]: inactive

- inhibition [1]: 79%
- Activity [7]: Active
- inhibition [10]: inactive
- pIC50 [13]: 4.35
- Activity [23]: Not Active
- Activity [24]: Dose-dependent effect
- Activity [25]: Dose-dependent effect
SMILES: CCCCCCCCCCCCCCC=C(C(=O)OCC)C(=O)OCC
- inhibition [9]: Active
- Activity [11]: Active
- Activity [12]: 94.4%
- Activity [6]: inactive
- inhibition [14]: Active
- inhibition [15]: Active
- inhibition [16]: Active
- inhibition [17]: inactive
- inhibition [18]: inactive
- inhibition [19]: inactive
- inhibition [20]: inactive
- inhibition [21]: inactive
- inhibition [22]: inactive
- inhibition [26]: inactive
